Test results reported in ChEMBL document CHEMBL1914423, “New imidazo[2,1-b]thiazole derivatives: synthesis, in vitro anticancer evaluation, and in silico studies” (Eur J Med Chem, 2011).

Tests used:
Format in all cases: functional
[1] = test system: NCI-H460; assay: Anticancer activity against human NCI-H460 cells after 48 hrs by SRB assay; conditions: NCI-H460, 48 h
[2] = test system: UO-31; assay: Anticancer activity against human UO31 cells after 48 hrs by SRB assay; conditions: UO-31, 48 h; for CC50: read-out: LC50 (the source's name)
Method in brief: (§1)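 NCI-60 five-dose mode: cells in RPMI 1640 with 5% FBS and 2 mM glutamine, plated at 5000–40,000 cells/well, and preincubated 24 h, with time-zero plates TCA-fixed. Drug given at five concentrations (10-fold or ½-log serial dilutions). Cold TCA fixation 60 min at 4 °C, SRB stain, Tris solubilization, A515. IC50 taken where [(Ti−Tz)/(C−Tz)]×100 = 50.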

[3] = test system: HOP-62; assay: Anticancer activity against human HOP62 cells after 48 hrs by SRB assay; conditions: HOP-62, 48 h
Method in brief: (§2)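 NCI five-dose screen. Cells in RPMI 1640 with 5% FBS and 2 mM L-glutamine, seeded at 5000–40,000 cells/well according to doubling time, then pre-incubated 24 h at 37 °C in 5% CO2. Drugs dissolved in DMSO, five concentrations by 10-fold or 1/2-log dilution. Cells fixed with TCA, SRB-stained, A515 read. IC50 solved from [(Ti−Tz)/(C−Tz)]×100 = 50.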

[4] = Anticancer activity against human Hs 578T cells after 48 hrs by SRB assay; conditions: for CC50: read-out: LC50 (the source's name); method in brief: as §2
[5] = test system: T47D; assay: Anticancer activity against human T47D cells after 48 hrs by SRB assay; conditions: for CC50: read-out: LC50 (the source's name); method in brief: as §1
[6] = test system: IGROV-1; assay: Anticancer activity against human IGROV1 cells after 48 hrs by SRB assay; conditions: IGROV-1, 48 h; for CC50: read-out: LC50 (the source's name); method in brief: as §2
[7] = test system: SK-MEL-28; assay: Anticancer activity against human SK-MEL-28 cells after 48 hrs by SRB assay; conditions: SK-MEL-28, 48 h; for CC50: read-out: LC50 (the source's name)
[8] = test system: COLO 205; assay: Anticancer activity against human COLO205 cells after 48 hrs by SRB assay; conditions: COLO 205, 48 h; for CC50: read-out: LC50 (the source's name); method in brief: as §2
[9] = test system: HT-29; assay: Anticancer activity against human HT-29 cells after 48 hrs by SRB assay; conditions: HT-29, 48 h; for CC50: read-out: LC50 (the source's name); method in brief: as §2
[10] = test system: NCI-H226; assay: Anticancer activity against human NCI-H226 cells after 48 hrs by SRB assay; conditions: NCI-H226, 48 h
[11] = test system: MDA-MB-468; assay: Anticancer activity against human MDA-MB-468 cells after 48 hrs by SRB assay; conditions: MDA-MB-468, 48 h; for CC50: read-out: LC50 (the source's name)
[12] = test system: EKVX; assay: Anticancer activity against human EKVX cells after 48 hrs by SRB assay; method in brief: as §2
[13] = test system: MCF7; assay: Anticancer activity against human MCF7 cells after 48 hrs by SRB assay; conditions: MCF7, 48 h; for CC50: read-out: LC50 (the source's name); method in brief: as §2
[14] = test system: M14; assay: Anticancer activity against human M14 cells after 48 hrs by SRB assay; conditions: M14, 48 h; for CC50: read-out: LC50 (the source's name); method in brief: as §2
[15] = test system: DU-145; assay: Anticancer activity against human DU145 cells after 48 hrs by SRB assay; conditions: DU-145, 48 h; for CC50: read-out: LC50 (the source's name); method in brief: as §2
[16] = test system: SF-268; assay: Anticancer activity against human SF268 cells after 48 hrs by SRB assay; conditions: SF-268, 48 h; for CC50: read-out: LC50 (the source's name)
[17] = test system: NCI-H23; assay: Anticancer activity against human NCI-H23 cells after 48 hrs by SRB assay; conditions: NCI-H23, 48 h
[18] = test system: HL-60(TB); assay: Anticancer activity against human HL-60(TB) cells after 48 hrs by SRB assay; conditions: HL-60, 48 h
Method in brief: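 NCI-60 five-dose screen. Cells grown in RPMI 1640 with 5% FBS and 2 mM L-glutamine, seeded at 5000–40,000 cells/well, and held 24 h at 37 °C and 5% CO₂ before drug. DMSO stocks were diluted into five concentrations (10-fold or ½-log steps). Settled suspension cells were fixed with cold TCA, SRB-stained, and read at 515 nm. […] was taken where [(Ti−Tz)/(C−Tz)]×100 = 50.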

[19] = test system: TK-10; assay: Anticancer activity against human TK10 cells after 48 hrs by SRB assay; conditions: TK-10, 48 h; for CC50: read-out: LC50 (the source's name); method in brief: as §1
[20] = test system: SN12C; assay: Anticancer activity against human SN12C cells after 48 hrs by SRB assay; conditions: for CC50: read-out: LC50 (the source's name)
[21] = test system: SF-295; assay: Anticancer activity against human SF295 cells after 48 hrs by SRB assay; conditions: SF-295, 48 h; for CC50: read-out: LC50 (the source's name)
[22] = test system: PC-3; assay: Anticancer activity against human PC3 cells after 48 hrs by SRB assay; conditions: PC-3, 48 h; for CC50: read-out: LC50 (the source's name)
[23] = test system: NCI-H322M; assay: Anticancer activity against human NCI-H322M cells after 48 hrs by SRB assay; conditions: for CC50: read-out: LC50 (the source's name)
[24] = test system: RXF 393; assay: Anticancer activity against human RXF393 cells after 48 hrs by SRB assay; conditions: RXF 393, 48 h; for CC50: read-out: LC50 (the source's name)
[25] = test system: CAKI-1; assay: Anticancer activity against human Caki1 cells after 48 hrs by SRB assay; conditions: CAKI-1, 48 h; for CC50: read-out: LC50 (the source's name); method in brief: as §2
[26] = test system: Malme-3M; assay: Anticancer activity against human MALME-3M cells after 48 hrs by SRB assay; conditions: for CC50: read-out: LC50 (the source's name); method in brief: as §2
[27] = test system: SR; assay: Anticancer activity against human SR cells after 48 hrs by SRB assay; conditions: for CC50: read-out: LC50 (the source's name); method in brief: as §1
[28] = test system: OVCAR-8; assay: Anticancer activity against human OVCAR8 cells after 48 hrs by SRB assay; conditions: OVCAR-8, 48 h

Compound: O=C(NCCNc1nccc(-c2c(-c3cccc(O)c3)nc3sccn23)n1)c1ccccc1O
- GI50 [1]: 7.88 µM
- LC50 [1]: > 100 µM
- TGI [1]: 31 µM
- GI50 [2]: 5.68 µM
- TGI [2]: 19.7 µM
- CC50 [2]: 72.8 µM
- GI50 [3]: 3.59 µM
- LC50 (concentration killing 50% of starting cells) [3]: > 100 µM
- TGI [3]: 32.5 µM
- GI50 [4]: 2.96 µM
- TGI [4]: 26.9 µM
- CC50 [4]: > 100 µM
- GI50 [5]: 2.95 µM
- TGI [5]: 20 µM
- CC50 [5]: > 100 µM
- GI50 [6]: 17.4 µM
- TGI [6]: 92.9 µM
- CC50 [6]: > 100 µM
- GI50 [7]: 0.161 µM
- TGI [7]: 11.1 µM
- CC50 [7]: 61.2 µM
- GI50 [8]: 5.58 µM
- TGI [8]: 20.9 µM
- CC50 [8]: 66.1 µM
- GI50 [9]: 4.22 µM
- TGI [9]: 15.3 µM
- CC50 [9]: 40.8 µM
- GI50 [10]: 4.61 µM
- LC50 (concentration killing 50% of tumour cells) [10]: > 100 µM
- TGI [10]: 29.6 µM
- GI50 [11]: 2.3 µM
- TGI [11]: 18.2 µM
- CC50 [11]: > 100 µM
- GI50 [12]: 7.81 µM
- LC50 [12]: > 100 µM
- TGI [12]: 39.1 µM
- GI50 [13]: 4.03 µM
- TGI [13]: 22.2 µM
- CC50 [13]: > 100 µM
- GI50 [14]: 0.683 µM
- TGI [14]: 39 µM
- CC50 [14]: > 100 µM
- GI50 [15]: 5.22 µM
- TGI [15]: 43.3 µM
- CC50 [15]: > 100 µM
- GI50 [16]: 3.59 µM
- TGI [16]: 24.9 µM
- CC50 [16]: > 100 µM
- GI50 [17]: 11.5 µM
- LC50 (50% lethal concentration) [17]: > 100 µM
- TGI [17]: 67.7 µM
- GI50 [18]: 4.95 µM
- LC50 [18]: > 100 µM
- TGI [18]: > 100 µM
- GI50 [19]: 11.6 µM
- TGI [19]: 52.2 µM
- CC50 [19]: > 100 µM
- GI50 [20]: 2.84 µM
- TGI [20]: 74.9 µM
- CC50 [20]: > 100 µM
- GI50 [21]: 7.69 µM
- TGI [21]: 27.2 µM
- CC50 [21]: 83.9 µM
- GI50 [22]: 5.15 µM
- TGI [22]: 77.6 µM
- CC50 [22]: > 100 µM
- GI50 [23]: 4.6 µM
- TGI [23]: 18.5 µM
- CC50 [23]: 66.6 µM
- GI50 [24]: 3.19 µM
- TGI [24]: 21.2 µM
- CC50 [24]: > 100 µM
- GI50 [25]: 3.71 µM
- TGI [25]: 55.6 µM
- CC50 [25]: > 100 µM
- GI50 [26]: 0.433 µM
- TGI [26]: 11.8 µM
- CC50 [26]: 45.1 µM
- GI50 [27]: 5.94 µM
- TGI [27]: > 100 µM
- CC50 [27]: > 100 µM

Compound: O=C(NCCNc1nccc(-c2c(-c3cccc(O)c3)nc3sccn23)n1)Nc1cccc(C(F)(F)F)c1
- GI50 [1]: 4.79 µM
- LC50 [1]: 83.5 µM
- TGI [1]: 20.8 µM
- GI50 [2]: 3.25 µM
- TGI [2]: 16.8 µM
- CC50 [2]: 98.1 µM
- GI50 [3]: 8.33 µM
- LC50 (concentration killing 50% of starting cells) [3]: 61 µM
- TGI [3]: 23.4 µM
- GI50 [28]: 3.56 µM
- TGI [28]: 11 µM
- CC50 ([28]; read-out: LC50 (the source's name)): 37.6 µM
- GI50 [4]: 3.56 µM
- TGI [4]: 17.8 µM
- CC50 [4]: > 100 µM
- GI50 [5]: 6.52 µM
- TGI [5]: 25.6 µM
- CC50 [5]: 97.1 µM
- GI50 [6]: 3.48 µM
- TGI [6]: 13.1 µM
- CC50 [6]: 93.4 µM
- GI50 [7]: 2.68 µM
- TGI [7]: 10 µM
- CC50 [7]: 62.2 µM
- GI50 [8]: 3.36 µM
- TGI [8]: 12 µM
- CC50 [8]: 59.5 µM
- GI50 [9]: 3.45 µM
- TGI [9]: 10.8 µM
- CC50 [9]: 49.9 µM
- GI50 [10]: 9.99 µM
- LC50 (concentration killing 50% of tumour cells) [10]: 81 µM
- TGI [10]: 28.5 µM
- GI50 [11]: 1.67 µM
- TGI [11]: 3.33 µM
- CC50 [11]: 6.67 µM
- GI50 [12]: 4.16 µM
- LC50 [12]: > 100 µM
- TGI [12]: 36.6 µM
- GI50 [13]: 3.57 µM
- TGI [13]: 16 µM
- CC50 [13]: 78.1 µM
- GI50 [14]: 1.79 µM
- TGI [14]: 3.39 µM
- CC50 [14]: 6.41 µM
- GI50 [15]: 5.37 µM
- TGI [15]: 30 µM
- CC50 [15]: > 100 µM
- GI50 [16]: 3.45 µM
- TGI [16]: 14.6 µM
- CC50 [16]: > 100 µM
- GI50 [17]: 4.62 µM
- LC50 (50% lethal concentration) [17]: > 100 µM
- TGI [17]: 32.5 µM
- GI50 [18]: 2.85 µM
- LC50 [18]: > 100 µM
- TGI [18]: 6.03 µM
- GI50 [19]: 3.66 µM
- TGI [19]: 11.1 µM
- CC50 [19]: 94.5 µM
- GI50 [20]: 3.42 µM
- TGI [20]: 20 µM
- CC50 [20]: > 100 µM
- GI50 [21]: 4.16 µM
- TGI [21]: 29.7 µM
- CC50 [21]: > 100 µM
- GI50 [22]: 2.94 µM
- TGI [22]: 12.6 µM
- CC50 [22]: > 100 µM
- GI50 [23]: 6.13 µM
- TGI [23]: 26 µM
- CC50 [23]: > 100 µM
- GI50 [24]: 2.41 µM
- TGI [24]: 5.1 µM
- CC50 [24]: 12.9 µM
- GI50 [25]: 14.2 µM
- TGI [25]: 50.5 µM
- CC50 [25]: > 100 µM
- GI50 [26]: 2.09 µM
- TGI [26]: 7.3 µM
- CC50 [26]: 50.7 µM
- GI50 [27]: 6.08 µM
- TGI [27]: 40 µM
- CC50 [27]: > 100 µM
